According to ChEMBL document CHEMBL4000144, “Novel amide and sulphonamide derivatives of 6-(piperazin-1-yl)phenanthridine as potent Mycobacterium tuberculosis H37Rv inhibitors” (Eur J Med Chem, 2015):
≈ marks a conversion by molar mass, not a printed value.

Assays:
[1] = Cytotoxicity against mouse RAW264.7 cells assessed as inhibition of cell viability at 50 ug/ml after 72 hrs by Cell Titer 96 non-radioactive cell proliferation assay; assay type: cell-based
How it was run: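 Mouse macrophage RAW264.7 cells exposed to compound at 50 µg/mL for 72 h. Viability was then measured by the MTT-type Cell Titer 96 non-radioactive proliferation assay.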

[2] = system: RAW264.7; assay: Cytotoxicity against mouse RAW264.7 cells assessed as inhibition of cell viability after 72 hrs by Cell Titer 96 non-radioactive cell proliferation assay; assay type: cell-based; settings: RAW264.7, 72 h
How it was run: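 MTT-type Cell Titer 96 non-radioactive proliferation assay on mouse macrophage RAW264.7 cells. Viability was read after 72 h of exposure. IC50 values are given as approximate.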

[3] = system: Mycobacterium tuberculosis; assay: Antimycobacterial activity against Mycobacterium tuberculosis H37Rv ATCC 27294 after 5 days by microplate alamar blue assay; assay type: functional; settings: H37Rv ATCC 27294, 120 h
How it was run: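 MTB H37Rv (ATCC 27294) in 7H9GC broth, 2-fold serial dilutions from 50 to 0.78 µg/mL. Controls were medium only, inoculum only, and inoculum with 3-5% DMSO. Incubated at 37°C for 5 days. Then 1:1 10× Alamar Blue/10% Tween 80 was added and plates read after a further 24 h at 37°C. Blue scored as no growth, pink as growth.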

[4] = Selectivity index, ratio of IC50 for mouse RAW264.7 cells to MIC for Mycobacterium tuberculosis H37Rv ATCC 27294; assay type: toxicity; settings: read-out: Selectivity Index

SMILES	inhibition at 72 h, 50 ug/ml [1]	IC50 [2]	MIC99 [3]	selectivity ratio [4]
Cc1cc(S(=O)(=O)N2CCN(c3nc4ccccc4c4ccccc34)CC2)c(C)cc1Cl	34.6%	72.2 µg/mL (≈ 155 µM)	6.25 µg/mL (≈ 13.4 µM)	11.5
COc1ccc(S(=O)(=O)N2CCN(c3nc4ccccc4c4ccccc34)CC2)cc1	26.5%	94.3 µg/mL (≈ 217 µM)	6.25 µg/mL (≈ 14.4 µM)	15.1
O=C(c1ccc([N+](=O)[O-])cc1)N1CCN(c2nc3ccccc3c3ccccc23)CC1			50 µg/mL (≈ 121 µM)	
O=C(Cc1cccc2ccccc12)N1CCN(c2nc3ccccc3c3ccccc23)CC1			> 50 µg/mL	
O=S(=O)(c1ccc(Br)s1)N1CCN(c2nc3ccccc3c3ccccc23)CC1	42.2%	59.3 µg/mL (≈ 121 µM)	3.13 µg/mL (≈ 6.41 µM)	
O=C(CCc1c[nH]c2ccccc12)N1CCN(c2nc3ccccc3c3ccccc23)CC1	34.6%	72.2 µg/mL (≈ 166 µM)	6.25 µg/mL (≈ 14.4 µM)	11.5
O=C(c1cccnc1)N1CCN(c2nc3ccccc3c3ccccc23)CC1	19.2%	130 µg/mL (≈ 354 µM)	6.25 µg/mL (≈ 17 µM)	20.9
O=C(c1cc([N+](=O)[O-])cc([N+](=O)[O-])c1)N1CCN(c2nc3ccccc3c3ccccc23)CC1			25 µg/mL (≈ 54.7 µM)	
O=C(c1ccco1)N1CCN(c2nc3ccccc3c3ccccc23)CC1			25 µg/mL (≈ 69.9 µM)	
O=S(=O)(c1ccc(Br)cc1)N1CCN(c2nc3ccccc3c3ccccc23)CC1	28.2%	88.8 µg/mL (≈ 184 µM)	3.13 µg/mL (≈ 6.49 µM)	28.4
O=C(c1ccccc1)N1CCN(c2nc3ccccc3c3ccccc23)CC1	22.2%	113 µg/mL (≈ 307 µM)	3.13 µg/mL (≈ 8.52 µM)	36.1
O=[N+]([O-])c1ccc(S(=O)(=O)N2CCN(c3nc4ccccc4c4ccccc34)CC2)cc1			50 µg/mL (≈ 111 µM)	
CS(=O)(=O)N1CCN(c2nc3ccccc3c3ccccc23)CC1			25 µg/mL (≈ 73.2 µM)	
O=C(O)c1cccc(C(=O)N2CCN(c3nc4ccccc4c4ccccc34)CC2)n1	26.5%	94.3 µg/mL (≈ 229 µM)	3.13 µg/mL (≈ 7.59 µM)	30.2
O=C(/C=C/c1ccccc1)N1CCN(c2nc3ccccc3c3ccccc23)CC1	22.1%	113 µg/mL (≈ 287 µM)	12.5 µg/mL (≈ 31.8 µM)	9.04
O=S(=O)(c1ccccc1)N1CCN(c2nc3ccccc3c3ccccc23)CC1	30.7%	81.4 µg/mL (≈ 202 µM)	6.25 µg/mL (≈ 15.5 µM)	13
O=S(=O)(c1ccc(F)cc1)N1CCN(c2nc3ccccc3c3ccccc23)CC1	32.8%	76.3 µg/mL (≈ 181 µM)	6.25 µg/mL (≈ 14.8 µM)	12.2
O=S(=O)(c1ccc(C(F)(F)F)cc1)N1CCN(c2nc3ccccc3c3ccccc23)CC1			25 µg/mL (≈ 53 µM)	

SMILES	inhibition at 72 h, 50 ug/ml [1]	IC50 [2]	MIC99 [3]	selectivity ratio [4]
Nc1ccc(C(=O)N2CCN(c3nc4ccccc4c4ccccc34)CC2)cc1			50 µg/mL (≈ 131 µM)	
CC(C)(C)c1ccc(S(=O)(=O)N2CCN(c3nc4ccccc4c4ccccc34)CC2)cc1	28.9%	86.4 µg/mL (≈ 188 µM)	1.56 µg/mL (≈ 3.39 µM)	55.4
O=C(c1ccccn1)N1CCN(c2nc3ccccc3c3ccccc23)CC1	42.2%	59.3 µg/mL (≈ 161 µM)	3.13 µg/mL (≈ 8.5 µM)	19
O=C(c1ccc(Cl)cc1)N1CCN(c2nc3ccccc3c3ccccc23)CC1	26.5%	94.3 µg/mL (≈ 235 µM)	12.5 µg/mL (≈ 31.1 µM)	7.54
O=S(=O)(c1ccc(Cl)cc1)N1CCN(c2nc3ccccc3c3ccccc23)CC1	20.9%	120 µg/mL (≈ 273 µM)	3.13 µg/mL (≈ 7.15 µM)	38.3
O=C(Cc1c[nH]c2ccccc12)N1CCN(c2nc3ccccc3c3ccccc23)CC1			25 µg/mL (≈ 59.5 µM)	
O=C(c1cccc([N+](=O)[O-])c1)N1CCN(c2nc3ccccc3c3ccccc23)CC1	34.6%	72.2 µg/mL (≈ 175 µM)	3.13 µg/mL (≈ 7.59 µM)	23.1
O=C(c1ccncc1)N1CCN(c2nc3ccccc3c3ccccc23)CC1	27.9%	89.6 µg/mL (≈ 243 µM)	1.56 µg/mL (≈ 4.23 µM)	57.4
Cc1ccc(S(=O)(=O)N2CCN(c3nc4ccccc4c4ccccc34)CC2)cc1			> 50 µg/mL	
O=C(c1cccs1)N1CCN(c2nc3ccccc3c3ccccc23)CC1			50 µg/mL (≈ 134 µM)	
N#CCC(=O)N1CCN(c2nc3ccccc3c3ccccc23)CC1			25 µg/mL (≈ 75.7 µM)	
CC(=O)c1ccc(S(=O)(=O)N2CCN(c3nc4ccccc4c4ccccc34)CC2)cc1			25 µg/mL (≈ 56.1 µM)	
O=C(CCCc1c[nH]c2ccccc12)N1CCN(c2nc3ccccc3c3ccccc23)CC1	34.1%	73.3 µg/mL (≈ 163 µM)	1.56 µg/mL (≈ 3.48 µM)	47
Nc1ccccc1C(=O)N1CCN(c2nc3ccccc3c3ccccc23)CC1			> 50 µg/mL	
Cc1cc(C)c(S(=O)(=O)N2CCN(c3nc4ccccc4c4ccccc34)CC2)c(C)c1	26.5%	94.3 µg/mL (≈ 212 µM)	12.5 µg/mL (≈ 28.1 µM)	7.54
NNC(=O)c1ccncc1 [ISONIAZID]			0.1 µg/mL (≈ 0.729 µM)	
NC(=O)c1cnccn1 [PYRAZINAMIDE]			6.25 µg/mL (≈ 50.8 µM)	
CO[C@H]1/C=C/O[C@@]2(C)Oc3c(C)c(O)c4c(O)c(c(/C=N/N5CCN(C)CC5)c(O)c4c3C2=O)NC(=O)/C(C)=C\C=C\[C@H](C)[C@H](O)[C@@H](C)[C@@H](O)[C@@H](C)[C@H](OC(C)=O)[C@@H]1C [RIFAMPIN]			0.2 µg/mL (≈ 0.243 µM)	
